Values after ≈ are worked out from the molar mass of the structure shown. Active and inactive are the calls of the source. The calls are words filed in the database; no cut-off is given here.
Experiments:
[1] = system: Gardnerella vaginalis; experiment: Antibacterial activity against Gardnerella vaginalis clinical isolate USA; assay type: functional
[2] = system: Actinomyces naeslundii; experiment: Antibacterial activity against Actinomyces naeslundii ATCC 1210; assay type: functional
[3] = system: Clostridioides difficile; experiment: Antibacterial activity against Clostridioides difficile clinical isolate USA; assay type: functional
[4] = system: Clostridioides difficile; experiment: Antibacterial activity against Clostridioides difficile ATCC 9689; assay type: functional
[5] = system: Helicobacter pylori; experiment: Antibacterial activity against rifampicin-resistant Helicobacter pylori CB1903 harboring rpoBD530V mutant measured after 5 days by agar dilution method; assay type: functional; settings: CB1903, 120 h, time 5 day
In short: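 Agar dilution per CLSI. Wild-type ATCC 700392 (CB1531) and its derivatives carry defined resistance determinants. Drugs, alone or in 1:1 molar mixtures, were diluted 2-fold from 100× stocks into Mueller–Hinton agar with aged (≥2 weeks) sheep blood (5% v/v). MIC read after 5 days at 35 °C under microaerobic conditions from a campylobacter gas-generating system.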

[6] = system: Clostridioides difficile; experiment: Antibacterial activity against fluoroquinolone-resistant Clostridioides difficile CB1939 measured after 3 days; assay type: functional; settings: CB1939, 72 h, time 3 day
[7] = system: Clostridioides difficile; experiment: Antibacterial activity against rifampicin/fluoroquinolone-resistant Clostridioides difficile CB1942 harboring rpoBQ489K/gyrAD71Y/T82A mutant measured after 3 days; assay type: functional; settings: CB1942, 72 h, time 3 day
[8] = system: Helicobacter pylori; experiment: Bactericidal activity against Helicobacter pylori ATCC 700824 assessed as reduction in CFU at 4 to 16 times MIC by time kill assay; assay type: functional, organism-based
[9] = system: Bifidobacterium longum; experiment: Antibacterial activity against Bifidobacterium longum ATCC 15707; assay type: functional
[10] = system: Clostridioides difficile; experiment: Antibacterial activity against rifampicin-resistant Clostridium difficile MMX 3587; assay type: functional
[11] = system: Prevotella bivia; experiment: Antibacterial activity against Prevotella bivia ATCC 29303/MMX 5718; assay type: functional
[12] = system: Prevotella bivia; experiment: Antibacterial activity against metronidazole-resistant Prevotella bivia MMX 3454; assay type: functional
[13] = system: Prevotella disiens; experiment: Antibacterial activity against Prevotella disiens MMX 3446; assay type: functional
[14] = AUC in C57BL/6 mouse at 20 mg/kg, po; assay type: ADME, organism-based; design: dose 20 mg/kg, route po; settings: in vivo
In short: (§1)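 Plasma PK after single intravenous or oral dosing. Mice C57BL/6 at 5 mg/kg IV or 20 mg/kg PO; Sprague–Dawley rats at 10 mg/kg IV or 50 mg/kg PO; beagle dogs at 5 mg/kg IV or 25 mg/kg PO. AUC reported in ng·h/mL. Clearance from the IV arms in mL/min·kg.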

[15] = Half life in Sprague-Dawley rat at 10 mg/kg, iv; assay type: ADME, organism-based; settings: in vivo
[16] = Volume of distribution at steady state in Sprague-Dawley rat at 10 mg/kg, iv; assay type: ADME, organism-based; settings: in vivo, read-out: Vdss
[17] = Clearance in Sprague-Dawley rat at 10 mg/kg, iv; assay type: ADME, organism-based; settings: in vivo; in short: as §1
[18] = Half life in Beagle dog at 5 mg/kg, iv; assay type: ADME, organism-based, Canis lupus familiaris; settings: in vivo
In short: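 Single-dose PK of TNP-2198 was run in C57BL/6 mice (IV 5 mg/kg; PO 20 mg/kg) and beagle dogs (IV 5 mg/kg; PO 25 mg/kg). Terminal half-life (h) was derived from plasma profiles, together with Tmax, Vdss, CL, AUC and oral bioavailability.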

[19] = AUC in Beagle dog at 25 mg/kg, po; assay type: ADME, organism-based, Canis lupus familiaris; design: dose 25 mg/kg, route po; settings: in vivo; in short: as §1
[20] = Drug distribution in Sprague-Dawley rat plasma measured at 2 hrs; assay type: ADME, cell-free
In short: (§2)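 Sprague–Dawley rats were dosed with TNP-2198. Concentrations were measured in plasma (ng/mL) and in tissues or contents (ng/g) at 0.5, 2, 6, 12 and 24 h after dosing. Values below the limit of quantification are reported as BLOQ.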

[21] = Drug distribution in Sprague-Dawley rat vaginal secretion measured at 6 hrs; assay type: ADME, tissue-based, Vaginal fluid; settings: female, read-out: Ct; in short: as §2
[22] = Drug distribution in Sprague-Dawley rat vaginal secretion measured at 24 hrs; assay type: ADME, tissue-based, Vaginal fluid; settings: female, read-out: Ct; in short: as §2
[23] = Drug distribution in Sprague-Dawley rat vaginal tissue measured at 2 hrs; assay type: ADME, tissue-based, Vagina; settings: female, read-out: Ct; in short: as §2
[24] = Drug distribution in Sprague-Dawley rat vaginal tissue measured at 6 hrs; assay type: ADME, tissue-based, Vagina; settings: female, read-out: Ct; in short: as §2
[25] = Drug distribution in Sprague-Dawley rat vaginal tissue measured at 12 hrs; assay type: ADME, tissue-based, Vagina; settings: female, read-out: Ct; in short: as §2
[26] = Drug distribution in Sprague-Dawley rat brain measured at 0.5 hrs; assay type: ADME, tissue-based; settings: read-out: Ct; in short: as §2
[27] = Drug distribution in Sprague-Dawley rat brain measured at 2 hrs; assay type: ADME, tissue-based; settings: read-out: Ct; in short: as §2
[28] = Drug distribution in Sprague-Dawley rat ascites fluid measured at 0.5 hrs; assay type: ADME, tissue-based, Ascitic fluid; settings: read-out: Ct; in short: as §2
[29] = Drug distribution in Sprague-Dawley rat ascites fluid measured at 24 hrs; assay type: ADME, tissue-based, Ascitic fluid; settings: in vivo, BLD = below limit of detection; in short: as §2
[30] = Drug distribution in Sprague-Dawley rat gums measured at 0.5 hrs; assay type: ADME, tissue-based, Gingiva; settings: read-out: Ct; in short: as §2
[31] = Drug distribution in Sprague-Dawley rat gums measured at 12 hrs; assay type: ADME, tissue-based, Gingiva; settings: read-out: Ct; in short: as §2
[32] = Drug distribution in Sprague-Dawley rat stomach content measured at 12 hrs; assay type: ADME, tissue-based; settings: read-out: Ct; in short: as §2
[33] = Drug distribution in Sprague-Dawley rat stomach tissue measured at 6 hrs; assay type: ADME, tissue-based; settings: read-out: Ct; in short: as §2
[34] = Drug distribution in Sprague-Dawley rat large intestine content measured at 6 hrs; assay type: ADME, tissue-based; settings: read-out: Ct; in short: as §2
[35] = Drug distribution in Sprague-Dawley rat large intestine content measured at 12 hrs; assay type: ADME, tissue-based; settings: read-out: Ct; in short: as §2
[36] = Drug distribution in Sprague-Dawley rat large intestine tissue measured at 2 hrs; assay type: ADME, tissue-based; settings: read-out: Ct; in short: as §2
[37] = Drug distribution in Sprague-Dawley rat large intestine tissue measured at 12 hrs; assay type: ADME, tissue-based; settings: read-out: Ct; in short: as §2
[38] = system: Helicobacter pylori; experiment: Resistance development in Helicobacter pylori MMX 3719 assessed as spontaneous resistance frequency using at 1.90 x 10^8 CFU inoculum at 2 ug/ml; assay type: functional; settings: dose 2 µg/ml
In short: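 H. pylori MMX 3719 exposed to 0.5, 1, 2 and 4 µg/mL drug with an inoculum of 1.90×10^8 CFU at each level. Two independent tests were run, and resistant colonies were counted and averaged. A spontaneous resistance frequency was reported for each concentration, and the MPC was taken across the concentrations tested.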

[39] = system: Gardnerella vaginalis; experiment: Resistance development in Gardnerella vaginalis MMX 5973 assessed as spontaneous resistance frequency using at 4.50 x 10^8 CFU inoculum at 1 ug/ml; assay type: functional; settings: dose 1 µg/ml
In short: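 Resistant colonies were counted at each drug concentration in two separate tests (test 1, test 2) and averaged. The spontaneous resistance frequency was taken from the mean colony count relative to the inoculum plated. Drug levels tested were 0.5, 1, 2 and 4 µg/mL, and a mutation prevention concentration (MPC) was also reported.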

[40] = system: Gardnerella vaginalis; experiment: Resistance development in Gardnerella vaginalis MMX 5973 assessed as mutation prevention concentration using at 4.50 x 10^8 CFU inoculum; assay type: functional; settings: dose 0.5 µg/ml
[41] = system: Syrian golden hamster; experiment: Antibacterial activity against Clostridioides difficile UNT-103-1 infected in Syrian hamster assessed as mortality at 5 mg/kg, po administered once a daily for 5 days after 18 hrs post 10 mg/kg clindamycin treatment and measured after 7 to 9 days; assay type: functional, Mesocricetus auratus; settings: time 7-9 day
In short: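 Male Golden Syrian hamsters (80-90 g), housed singly, were gavaged with C. difficile UNT103-1 grown in sporulation medium broth and diluted to OD600 1 in prereduced broth. […] From 18 h later, drug or vehicle was given by oral gavage once daily for 5 days. Survival was recorded through day 21.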

[42] = system: Clostridioides difficile; experiment: Antibacterial activity against Clostridioides difficile BAA 1382; assay type: functional

CO[C@H]1/C=C/O[C@@]2(C)Oc3c(C)c(O)c4c(c3C2=O)C2=NC3(CCN(CCn5c([N+](=O)[O-])cnc5C)CC3)NC2=C(NC(=O)/C(C)=C\C=C\[C@H](C)[C@H](O)[C@@H](C)[C@@H](O)[C@@H](C)[C@H](OC(C)=O)[C@@H]1C)C4=O [RIFASUTENIZOL]
MIC [1]: ≤ 0.004 µg/mL
MIC90 [1]: 0.06 µg/mL (≈ 0.0636 µM)
MIC [2]: 0.001 µg/mL (≈ 0.00106 µM)
MIC [3]: 0.002 µg/mL (≈ 0.00212 µM)
MIC90 [3]: 1 µg/mL (≈ 1.06 µM)
MIC [4]: 0.0002 µg/mL (≈ 0.000212 µM)
MIC [5]: 0.125 µg/mL (≈ 0.132 µM)
MIC [6]: ≤ 0.002 µg/mL
MIC [7]: 0.06 µg/mL (≈ 0.0636 µM)
Activity [8]: Active
MIC [9]: 0.015 µg/mL (≈ 0.0159 µM)
MIC [10]: 0.25 µg/mL (≈ 0.265 µM)
MIC [11]: 0.015 µg/mL (≈ 0.0159 µM)
MIC [12]: 0.015 µg/mL (≈ 0.0159 µM)
MIC [13]: 0.015 µg/mL (≈ 0.0159 µM)
AUC [14]: 3040 ng·h/mL
half-life [15]: 0.77 h
Vd [16]: 1.6 L/kg
clearance [17]: 26 mL/min/kg
half-life [18]: 3.9 h
AUC [19]: 14800 ng·h/mL
concentration at 2 h [20]: 2640 ng/mL
concentration at 6 h [21]: 6240 ng/g
concentration at 24 h [22]: 54.6 ng/g
concentration at 2 h [23]: 5900 ng/g
concentration at 6 h [24]: 2590 ng/g
concentration at 12 h [25]: 35.8 ng/g
concentration at 0.5 h [26]: 114 ng/g
concentration at 2 h [27]: 392 ng/g
concentration at 0.5 h [28]: 2620 ng/g
Ct [29]: Bld
concentration at 0.5 h [30]: 3470 ng/g
concentration at 12 h [31]: 115 ng/g
concentration at 12 h [32]: 138 ng/g
concentration at 6 h [33]: 10600 ng/g
concentration at 6 h [34]: 84300 ng/g
concentration at 12 h [35]: 2980 ng/g
concentration at 2 h [36]: 8410 ng/g
concentration at 12 h [37]: 31.6 ng/g
Activity [38]: <5 10^-9No_unit
Activity [39]: <2 10^-9No_unit
Activity [40]: <=0.5 ug ml-1
Activity [41]: 10%
MIC [42]: 0.00025 µg/mL (≈ 0.000265 µM)

— ChEMBL document CHEMBL5131497, “Design, Synthesis, and Characterization of TNP-2198, a Dual-Targeted Rifamycin-Nitroimidazole Conjugate with Potent Activity against Microaerophilic and Anaerobic Bacterial Pathogens” (J Med Chem, 2022)
